Experimental findings from ChEMBL document CHEMBL4814060, “Design, synthesis and biological evaluation of novel pleuromutilin derivatives as potent anti-MRSA agents targeting the 50S ribosome” (Bioorg Med Chem, 2021) are described below.

SMILES strings stand for the structures. Converted amounts (≈) assume the structure as drawn.

The subject of series [1] is Staphylococcus aureus. As to the kind of experiment: Antibacterial activity against Staphylococcus aureus AD3 assessed as inhibition of visible growth incubated for 24 hrs by CLSI protocol based broth microdilution method. It is filed as functional.
The subject of series [2] is Staphylococcus aureus. As to the kind of experiment: Bactericidal activity against methicillin-resistant Staphylococcus aureus ATCC 43300 assessed as reduction in bacterial growth at 1 to 32 times of MIC measured upto 24 hrs by time kill assay. Conditions: time hrs <=24, TDE = time-dependent effect. The class given is functional, organism-based. In short, it runs like this: (§1)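 MRSA was grown in MH broth at 37 °C for 4.5 h and diluted to 1×10^6 CFU/mL. Compound was added at 1, 2, 4, 8, 16 or 32 × MIC; growth control had 0.9% saline only. Cultures were shaken at 37 °C and sampled at 0, 3, 6, 9 and 24 h. Samples were serially diluted in saline and plated on MH agar, with CFU counted after 24 h at 37 °C. Run in triplicate.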

For series [3], the system named is Staphylococcus aureus. As to the kind of experiment: Antibacterial activity against methicillin-resistant Staphylococcus aureus ATCC 43300 assessed as reduction in bacterial growth at 4 times of MIC measured at 3 hrs by time kill assay. The class given is functional. In short, it runs like this:
as §1

Series [4] concerns Staphylococcus aureus. As to the kind of experiment: Antibacterial activity against Staphylococcus aureus ATCC 29213 assessed as inhibition of visible growth incubated for 24 hrs by CLSI protocol based broth microdilution method. It is filed as functional. For orientation: Dilution methods test growth across graded concentrations, often in twofold steps.
Series [5] deals with Staphylococcus aureus. As to the kind of experiment: Antibacterial activity against Staphylococcus aureus 144 assessed as inhibition of visible growth incubated for 24 hrs by CLSI protocol based broth microdilution method. The class given is functional.
Series [6] addresses T1, Bacterial 70S ribosome (Bacteria) (UniProt P0A7V0+P60723+P0AG67+P0A7R5+P0A7R9+P0A7S3+P0A7S9+P0AG59+P0ADZ4+P0A7T3+P0AG63+P0A7T7+P0A7U3+P0A7U7+P68679+P0A7V3+P0A7V8+P0A7W1+P02358+P02359+P0A7W7+P0A7X3+P0A7J3+P0A7J7+P0AA10+P0ADY3+P02413+P0ADY7+P0AG44+P0C018+P0A7K6+P0A7L0+P0A7L3+P0AG48+P61175+P0ADZ0+P60624+P68919+P0A7L8+P0A7M2+P0A7M6+P60422+P0AG51+P0A7N1+P0A7M9+P0A7N4+P0A7N9+P0A7P5+P0A7Q1+Q2EEQ2+P0A7Q6+P60438+P62399+P0AG55+P0A7K2). As to the kind of experiment: Binding affinity to Staphylococcus aureus ATCC 43300 50S ribosome assessed as dissociation rate constant by SPR analysis. It is filed as subcellular. In short, it runs like this: (§2)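 The 50S subunit was purified from ATCC 43300 by sucrose cushion, a 7–30% sucrose gradient and PEG precipitation. Compounds at 100 µM in DMSO were photo-crosslinked onto the chip and printed four times each. Ribosome at 200–3200 nM in PBST (pH 7.4, 0.1% Tween 20) was run at 4 °C: association 600 s, then dissociation 360 s, both at 0.5 µL/s. Surface was regenerated with glycine-HCl pH 2.0.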
For orientation: In SPR one partner is held on a chip, and binding of the other changes the refractive index at the surface.

For series [7], the system named is Staphylococcus aureus. As to the kind of experiment: Antibacterial activity against methicillin-resistant Staphylococcus aureus ATCC 43300 assessed as inhibition of visible growth incubated for 24 hrs by CLSI protocol based broth microdilution method. It is filed as functional.
In series [8] the test system is Staphylococcus aureus. As to the kind of experiment: In vivo antibacterial activity against methicillin-resistant Staphylococcus aureus ATCC 43300 infected in ICR/Swiss mouse model of neutropenic thigh infection assessed as reduction in bacterial growth at 20 mg/kg, iv administered 2 hrs after infection and tissue collected after 24 hrs and measured after 24 hrs […]. The class given is functional. In short, it runs like this: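 Female ICR/Swiss mice, 6 weeks old, were made neutropenic with ip cyclophosphamide (150 mg/kg at day −4, 100 mg/kg at day −1). Each thigh received about 10^7 CFU/mL MRSA in 0.1 mL. At 2 h, mice got a single iv dose of 20 mg/kg or saline, with 3 mice (6 thighs) per group. At 24 h, thighs were homogenized in iced saline, diluted and plated on MH agar, and CFU counted after 24 h at 37 °C.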

Series [9] deals with T1, Bacterial 70S ribosome (Bacteria). As to the kind of experiment: Binding affinity to Staphylococcus aureus ATCC 43300 50S ribosome assessed as association constant by SPR analysis. The class given is subcellular. In short, it runs like this: as §2
For another series, the target named is Cytochrome P450 3A4 (Homo sapiens, UniProt P08684). As to the kind of experiment: Inhibition of CYP3A4 in human liver microsomes using testosterone as substrate incubated for 5 mins followed by NADPH addition and measured after 5 mins by LC/MS/MS analysis. In short, it runs like this:
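Final conditions: human liver microsomes 0.2 mg/mL, testosterone 20 μmol/L, 0.1 M Tris pH 7.4, inhibitor at 2.5–80 μM. Plates were preincubated 5 min at 37 °C, then started with NADPH (final 1 mmol/L) and run 5 min. Reaction was stopped with acetonitrile containing loratadine as internal standard, and the supernatant was analysed by LC-MS/MS. IC50 was determined.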

The subject of a further series is RAW264.7. As to the kind of experiment: Cytotoxicity against mouse RAW264.7 cells assessed as reduction in cell viability at < 40 ug/ml incubated for 16 hrs by MTT assay. Conditions: raw264.7, 16 h.

Sequence of Cytochrome P450 3A4 (P08684 whole entry): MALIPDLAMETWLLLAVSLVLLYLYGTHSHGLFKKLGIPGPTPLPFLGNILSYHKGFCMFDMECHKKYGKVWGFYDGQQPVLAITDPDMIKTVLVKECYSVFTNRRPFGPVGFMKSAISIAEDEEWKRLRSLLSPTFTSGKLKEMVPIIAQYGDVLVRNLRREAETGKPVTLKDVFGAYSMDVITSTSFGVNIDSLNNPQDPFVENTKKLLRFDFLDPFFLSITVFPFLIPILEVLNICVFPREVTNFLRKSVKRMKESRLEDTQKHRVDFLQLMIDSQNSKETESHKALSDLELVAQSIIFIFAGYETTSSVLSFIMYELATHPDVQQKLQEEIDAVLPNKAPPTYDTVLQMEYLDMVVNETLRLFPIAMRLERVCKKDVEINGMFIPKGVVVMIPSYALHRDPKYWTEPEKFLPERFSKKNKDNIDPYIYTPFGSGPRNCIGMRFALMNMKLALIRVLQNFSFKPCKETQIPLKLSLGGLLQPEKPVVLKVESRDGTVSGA

Turning to `C=C[C@]1(C)C[C@@H](OC(=O)CSc2nc(N)n(C(=O)c3cccc(Cl)c3)n2)[C@]2(C)[C@H](C)CC[C@]3(CCC(=O)[C@H]32)[C@@H](C)[C@@H]1O`, the MIC – broadly, the smallest concentration in the dilution series that meets the test's criterion for growth inhibition – was 0.25 µg/mL (≈ 0.406 µM) in the series on Staphylococcus aureus [1], 0.25 µg/mL (≈ 0.406 µM) with Staphylococcus aureus [4], 0.5 µg/mL (≈ 0.813 µM) in the series with Staphylococcus aureus [5] and 0.25 µg/mL (≈ 0.406 µM) with Staphylococcus aureus [7]. Further, in the series on Staphylococcus aureus [2], the Activity result was “Tde”. Moreover, in the series with Staphylococcus aureus [3], the log10CFU/ml is -1.23. In addition, the Kdiss in series [6] was 4.94 10^-7M.
Turning to `C=C[C@]1(C)C[C@@H](OC(=O)CSCCN(CC)CC)[C@]2(C)[C@H](C)CC[C@]3(CCC(=O)[C@H]32)[C@@H](C)[C@@H]1O` [TIAMULIN], the MIC in the series on Staphylococcus aureus [1] stood at 1 µg/mL (≈ 2.03 µM); with Staphylococcus aureus [4], 1 µg/mL (≈ 2.03 µM); in the series on Staphylococcus aureus [5], 1 µg/mL (≈ 2.03 µM); with Staphylococcus aureus [7] it was 0.5 µg/mL (≈ 1.01 µM). The Activity with Staphylococcus aureus [8] was determined as 0.91 log10CFU/g.
With `C=C[C@]1(C)C[C@@H](OC(=O)CSc2nc(N)n(C(=O)c3cccc(F)c3)n2)[C@]2(C)[C@H](C)CC[C@]3(CCC(=O)[C@H]32)[C@@H](C)[C@@H]1O`, the MIC with Staphylococcus aureus [1] stood at 0.5 µg/mL (≈ 0.835 µM); in the series on Staphylococcus aureus [4], 0.5 µg/mL (≈ 0.835 µM); with Staphylococcus aureus [5], 1 µg/mL (≈ 1.67 µM); in the series on Staphylococcus aureus [7], 0.25 µg/mL (≈ 0.418 µM). Besides, the results for the Activity result in the series on Staphylococcus aureus [2] and in the series on Staphylococcus aureus [3] were “Tde” and -1.26 log10CFU/ml, respectively. Further, the Ka in [9] is 5.4 10^2/Ms. Moreover, in series [6], the Kdiss is 2.21 10^-5M.
As to `C=C[C@]1(C)C[C@@H](OC(=O)CSc2nc(N)n(C(=O)c3ccc(C)cc3)n2)[C@]2(C)[C@H](C)CC[C@]3(CCC(=O)[C@H]32)[C@@H](C)[C@@H]1O`, the minimal inhibitory concentration (MIC) in the series with Staphylococcus aureus [1], with Staphylococcus aureus [4], in the series with Staphylococcus aureus [5] and in the series with Staphylococcus aureus [7] was 0.125 µg/mL (≈ 0.21 µM) throughout. For the same molecule, on Cytochrome P450 3A4, the IC50 (usually the concentration that gives 50% inhibition) came out at 3.95 µM. Moreover, the Activity entry in the series with Staphylococcus aureus [2] was “Tde”; in the series on Staphylococcus aureus [3] it was -1.95 log10CFU/ml; with RAW264.7, “Non-Toxic”; with Staphylococcus aureus [8], 1.89 log10CFU/g. Further, the Ka in series [9] was 4.16 10^2/Ms. Also, the Kdiss in series [6] is 2.2 10^-4M.
In the case of `C=C[C@]1(C)C[C@@H](OC(=O)CSc2nc(N)n(C(=O)c3cccc(C)c3)n2)[C@]2(C)[C@H](C)CC[C@]3(CCC(=O)[C@H]32)[C@@H](C)[C@@H]1O`, the MIC came to 0.5 µg/mL (≈ 0.841 µM) with Staphylococcus aureus [1], 0.5 µg/mL (≈ 0.841 µM) in the series with Staphylococcus aureus [4], 0.5 µg/mL (≈ 0.841 µM) in the series on Staphylococcus aureus [5] and 0.25 µg/mL (≈ 0.42 µM) in the series with Staphylococcus aureus [7]. In addition, in series [6], the Kdiss is 8.79 10^-6M.
Regarding `C=C[C@]1(C)C[C@@H](OC(=O)CSc2nc(N)n(C(=O)c3ccccc3F)n2)[C@]2(C)[C@H](C)CC[C@]3(CCC(=O)[C@H]32)[C@@H](C)[C@@H]1O`, the MIC in the series with Staphylococcus aureus [1] is 2 µg/mL (≈ 3.34 µM); with Staphylococcus aureus [4], 2 µg/mL (≈ 3.34 µM); in the series with Staphylococcus aureus [5], 4 µg/mL (≈ 6.68 µM); in the series with Staphylococcus aureus [7] it was 1 µg/mL (≈ 1.67 µM).
In the case of `C=C[C@]1(C)C[C@@H](OC(=O)CSc2nc(N)n(C(=O)c3ccccc3)n2)[C@]2(C)[C@H](C)CC[C@]3(CCC(=O)[C@H]32)[C@@H](C)[C@@H]1O`, the MIC in the series on Staphylococcus aureus [1] amounted to 1 µg/mL (≈ 1.72 µM); with Staphylococcus aureus [4] it was 1 µg/mL (≈ 1.72 µM); with Staphylococcus aureus [5] it was 2 µg/mL (≈ 3.44 µM); with Staphylococcus aureus [7], 0.25 µg/mL (≈ 0.43 µM). Also, in series [6], the Kdiss was 2.7 10^-4M.
Take `C=C[C@]1(C)C[C@@H](OC(=O)CSc2nc(N)n(C(=O)c3ccc(Cl)cc3)n2)[C@]2(C)[C@H](C)CC[C@]3(CCC(=O)[C@H]32)[C@@H](C)[C@@H]1O`: the MIC is 1 µg/mL (≈ 1.63 µM) in the series on Staphylococcus aureus [1], 1 µg/mL (≈ 1.63 µM) in the series on Staphylococcus aureus [4], 1 µg/mL (≈ 1.63 µM) in the series on Staphylococcus aureus [5] and 0.5 µg/mL (≈ 0.813 µM) in the series on Staphylococcus aureus [7].
`C=C[C@]1(C)C[C@@H](OC(=O)CSc2nc(N)n(C(=O)c3ccccc3C)n2)[C@]2(C)[C@H](C)CC[C@]3(CCC(=O)[C@H]32)[C@@H](C)[C@@H]1O`: the MIC is 1 µg/mL (≈ 1.68 µM) in the series on Staphylococcus aureus [1], 1 µg/mL (≈ 1.68 µM) with Staphylococcus aureus [4], 1 µg/mL (≈ 1.68 µM) in the series with Staphylococcus aureus [5] and 0.5 µg/mL (≈ 0.841 µM) with Staphylococcus aureus [7].
For the molecule `C=C[C@]1(C)C[C@@H](OC(=O)CSc2nc(N)n(C(=O)c3ccc(OC)cc3)n2)[C@]2(C)[C@H](C)CC[C@]3(CCC(=O)[C@H]32)[C@@H](C)[C@@H]1O`, the MIC in the series on Staphylococcus aureus [1] came out at 0.25 µg/mL (≈ 0.409 µM); in the series on Staphylococcus aureus [4], 0.25 µg/mL (≈ 0.409 µM); with Staphylococcus aureus [5] it was 0.5 µg/mL (≈ 0.819 µM); with Staphylococcus aureus [7] it was 0.25 µg/mL (≈ 0.409 µM). Further, the results for the Activity result with Staphylococcus aureus [2] and in the series with Staphylococcus aureus [3] were “Tde” and -2.42 log10CFU/ml, respectively. Moreover, the Kdiss in [6] was 2.22 10^-7M.
